Results as given in publication PMC5071636 (Acta Pharmaceutica Sinica. B, 2016).

Key:
[1] = system: eEF2 phosphorylation in H1299 cells; test: Western blot of phospho-eEF2 in H1299 cells; assay type: cell-based, human; conditions: 6 h treatment
eEF2K in cells = conditions: cited from earlier work
cells = conditions: at high concentrations; cited from earlier work
[2] = system: eEF2 phosphorylation in HCT116 cells; test: Western blot of phospho-eEF2 in HCT116 cells; assay type: cell-based, human; conditions: 6 h treatment
[3] = system: eEF2 phosphorylation in MDA-MB-453 cells; test: Western blot of phospho-eEF2; assay type: cell-based, human
Procedure, shortened: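 MDA-MB-453 grown in L15 with 10% FBS, 1 mmol/L pyruvate, 0.5 mg/mL geneticin, no CO2. Seeded at 2×10^5 cells/well; 24 h later given test compound at several concentrations for 6 h. Lysed in 2× SDS loading buffer, 95 °C 10 min, on 10% gels to PVDF, milk-blocked. Probed overnight at 4 °C for phospho-eEF2 Thr56 and eEF2, β-actin loading control. Fluorescent secondary read-out. Three independent experiments in duplicate, mean ±SEM.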

eEF2K = conditions: cited from earlier work

In the case of `CCn1c(=O)c2cc(C(N)=O)c(N)nc2n(C2CC2)c1=O` [A484954], the “effect on eEF2 phosphorylation (p-eEF2)” value [1] is given as “capable of inhibiting eEF2 phosphorylation”, the “potency on eEF2K in cells” value (eEF2K in cells) is given as “rather low potency” and the cytotoxicity (cells) is given as “cytotoxic at high concentrations”. For the same compound, the “effect on eEF2 phosphorylation (p-eEF2)” value [2] was “capable of inhibiting eEF2 phosphorylation”, the “effect on eEF2 phosphorylation (p-eEF2)” value ([3]; MDA-MB-453 cells, 6 h treatment) was “capable of inhibiting eEF2 phosphorylation” and the “total protein level of eEF2” value ([3]; in the cell) was “not affected”.

For `CCCCCCCCCCCCCCCC[n+]1ccn(Cc2ccccc2)c1C.[I-]` [NH125, 1-Benzyl-3-cetyl-2-methylimidazolium iodide], the “effect on eEF2K activity in vitro” value (eEF2K) is given as “inhibits eEF2K activity” and the “effect on eEF2 phosphorylation in vivo” value (eEF2K in cells) is given as “promotes eEF2 phosphorylation”.

For `c1cnc2sccc2c1` [Thieno [2,3-b] pyridine], the “inhibitory effects on eEF2K in cells” value (eEF2K in cells) is listed as “weak inhibitory effects”.
